In publication PMC5189635 (ChemMedChem, 2016):
pIC50: −log10 of the molar value. ≈ marks a conversion by molar mass, not a printed value. Read-outs that look alike come from different tables or passages of the source. Marks after values point to notes of the source that are not given here.

Columns and labels:
[1] = system: A. baumanii ATCC9955; assay: MIC, A. baumanii ATCC9955; assay type: cell-based
[2] = system: Klebisiella spp.; assay: MIC, Klebisiella spp.; assay type: cell-based
[3] = system: P. aeruginosa T15464 (MDR); assay: MIC, P. aeruginosa T15464; assay type: cell-based
[4] = system: S. typhimurium SL1344; assay: MIC, S. typhimurium SL1344; assay type: cell-based
[5] = system: K. pneumoniae BARB 105; assay: MIC, K. pneumoniae BARB 105; assay type: cell-based
[6] = system: E. coli C291-b1; assay: MIC, E. coli C291-b1; assay type: cell-based
[7] = system: E. coli NR698; assay: Bacteriostatic effect; assay type: cell-based; conditions: Addition None
[8] = target: H+-ATPase (Escherichia coli, UniProt P0ABB0+P0ABB4); assay: In vitro ATPase activity, H+-ATPase; assay type: biochemical; conditions: read-out: ATPase activity IC50
Chain of H+-ATPase (P0ABB0 whole entry): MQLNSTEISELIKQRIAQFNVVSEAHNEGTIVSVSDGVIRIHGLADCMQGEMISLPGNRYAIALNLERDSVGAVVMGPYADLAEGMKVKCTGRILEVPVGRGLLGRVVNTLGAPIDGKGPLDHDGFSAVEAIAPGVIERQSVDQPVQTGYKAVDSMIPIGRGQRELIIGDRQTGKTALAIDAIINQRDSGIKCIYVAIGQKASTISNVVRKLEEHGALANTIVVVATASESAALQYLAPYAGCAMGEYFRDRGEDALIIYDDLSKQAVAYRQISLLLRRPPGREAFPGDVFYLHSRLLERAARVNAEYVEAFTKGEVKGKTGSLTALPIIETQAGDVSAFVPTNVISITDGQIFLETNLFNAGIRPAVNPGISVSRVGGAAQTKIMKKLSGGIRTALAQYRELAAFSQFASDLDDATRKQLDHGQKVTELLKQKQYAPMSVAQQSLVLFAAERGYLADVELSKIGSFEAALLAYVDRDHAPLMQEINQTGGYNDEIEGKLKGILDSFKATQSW
Chain of H+-ATPase (P0ABB4 2-460): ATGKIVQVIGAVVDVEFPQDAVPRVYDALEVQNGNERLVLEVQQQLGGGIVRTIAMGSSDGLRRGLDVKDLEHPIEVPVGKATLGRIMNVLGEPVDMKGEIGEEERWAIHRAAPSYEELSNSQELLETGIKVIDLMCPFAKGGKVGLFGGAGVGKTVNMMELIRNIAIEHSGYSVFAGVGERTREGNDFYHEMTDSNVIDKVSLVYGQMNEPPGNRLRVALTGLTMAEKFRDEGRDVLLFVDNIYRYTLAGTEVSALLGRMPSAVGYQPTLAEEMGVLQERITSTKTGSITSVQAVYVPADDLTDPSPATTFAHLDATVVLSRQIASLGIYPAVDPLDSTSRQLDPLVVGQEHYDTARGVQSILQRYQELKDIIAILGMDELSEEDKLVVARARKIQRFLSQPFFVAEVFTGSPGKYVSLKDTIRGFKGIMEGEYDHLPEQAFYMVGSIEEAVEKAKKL
Chain of H+-ATPase (P0ABA6 whole entry, further chain): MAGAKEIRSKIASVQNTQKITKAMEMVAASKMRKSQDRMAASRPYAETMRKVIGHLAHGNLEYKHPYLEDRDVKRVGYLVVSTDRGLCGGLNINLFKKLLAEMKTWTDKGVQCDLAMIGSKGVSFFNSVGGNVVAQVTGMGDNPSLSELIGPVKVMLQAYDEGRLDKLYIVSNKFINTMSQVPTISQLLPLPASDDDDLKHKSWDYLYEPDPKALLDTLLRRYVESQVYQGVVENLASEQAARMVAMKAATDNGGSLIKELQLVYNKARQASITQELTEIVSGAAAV

[9] = target: SpuB ATPase (Pseudomonas aeruginosa, UniProt Q9I6J3); assay: In vitro ATPase activity, SpuB; assay type: biochemical; conditions: read-out: ATPase activity IC50
[10] = system: E. coli MC4100; assay: Bacteriostatic effect; assay type: cell-based
[11] = system: Shigella flexneri ATCC12022; assay: Bacteriostatic effect; assay type: cell-based
Procedure, shortened: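 Broth microdilution per CLSI guidelines: LB with 0.2% glucose, exponential-phase cells (OD600 ≈ 0.5), 2% DMSO final. Permeabilizer, where added, was PMBN 25 μg/mL or NAB7061 4 μg/mL. Incubated 24 h at 37 °C with shaking at 250 rpm. Run in triplicate in three separate experiments. MIC is the lowest concentration with no growth.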

[12] = target: PaSecA (Pseudomonas aeruginosa, UniProt Q9LCT3); conditions: read-out: Protein translocation IC50; PaSecA-liposomes; published RB; cited from earlier work
Chain of PaSecA (Q9LCT3 whole entry): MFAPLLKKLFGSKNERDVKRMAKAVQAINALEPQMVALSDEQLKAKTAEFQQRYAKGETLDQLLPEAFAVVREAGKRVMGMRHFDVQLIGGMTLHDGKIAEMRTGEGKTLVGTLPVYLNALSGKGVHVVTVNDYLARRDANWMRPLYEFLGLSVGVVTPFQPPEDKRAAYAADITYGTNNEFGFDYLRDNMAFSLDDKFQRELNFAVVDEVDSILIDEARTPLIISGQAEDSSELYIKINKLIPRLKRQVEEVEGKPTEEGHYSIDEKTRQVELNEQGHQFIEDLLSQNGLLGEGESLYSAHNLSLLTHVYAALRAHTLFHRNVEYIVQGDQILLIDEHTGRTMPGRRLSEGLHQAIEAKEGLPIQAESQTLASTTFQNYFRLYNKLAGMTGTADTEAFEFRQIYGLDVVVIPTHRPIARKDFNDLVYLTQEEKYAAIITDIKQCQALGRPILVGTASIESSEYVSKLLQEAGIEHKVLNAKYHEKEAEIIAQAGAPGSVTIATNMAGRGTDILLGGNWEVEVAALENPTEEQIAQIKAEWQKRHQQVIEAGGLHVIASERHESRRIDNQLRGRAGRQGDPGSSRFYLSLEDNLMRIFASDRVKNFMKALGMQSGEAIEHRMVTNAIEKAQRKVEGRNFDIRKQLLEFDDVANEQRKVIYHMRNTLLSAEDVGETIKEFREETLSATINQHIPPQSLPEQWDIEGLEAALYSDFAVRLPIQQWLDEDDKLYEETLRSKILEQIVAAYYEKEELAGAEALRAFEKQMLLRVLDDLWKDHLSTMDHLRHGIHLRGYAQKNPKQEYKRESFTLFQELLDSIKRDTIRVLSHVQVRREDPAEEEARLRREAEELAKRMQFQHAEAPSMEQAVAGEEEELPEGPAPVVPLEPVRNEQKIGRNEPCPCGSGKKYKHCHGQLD

[13] = A. baumanii ATCC9955, NAB7061 4 μg/mL
[14] = A. baumanii ATCC9955, PMBN 25 μg/mL
[15] = Acinetobacter baumannii, ATCC9955
[16] = Klebisiella spp., Addition None
[17] = Klebisiella spp., NAB7061 4 μg/mL
[18] = P. aeruginosa T15464 (MDR), NAB7061 4 μg/mL
[19] = P. aeruginosa T15464 (MDR), PMBN 3 μg/mL
[20] = Pseudomonas aeruginosa, read-out: MIC100
[21] = S. typhimurium SL1344, NAB7061 4 μg/mL
[22] = S. typhimurium SL1344, PMBN 25 μg/mL
[23] = Salmonella enterica, TYPHIMURIUM
[24] = K. pneumoniae BARB 105, NAB7061 4 μg/mL
[25] = K. pneumoniae BARB 105, PMBN 25 μg/mL
[26] = E. coli C291-b1, NAB7061 4 μg/mL
[27] = Klebisiella spp., PMBN 25 μg/mL

Row | SMILES | MIC [1, 13] | MIC [1, 14] | MIC [1, 15] [µg/mL] | MIC [2, 16] | MIC [2, 17] | MIC [3, 18] | MIC [3, 19] | MIC [3, 20] [µg/mL] | MIC [4, 21] [µg/mL] | MIC [4, 22] [µg/mL] | MIC [4, 23] [µg/mL] | MIC [5, 24] | MIC [5, 25] | MIC [6, 26] | MIC ([6]; E. coli C291-b1, PMBN 25 μg/mL) | MIC [2, 27] | also measured
1 | CC1(C)S[C@@H]2[C@H](NC(=O)C(C(=O)O)c3ccccc3)C(=O)N2[C@H]1C(=O)O (stereo partly shown) [Carbenicillin] | >1,000 μg/mL | >1,000 μg/mL | > 1000 | >1,250 μg/mL | >1,250 μg/mL | >1,000 μg/mL | >1,000 μg/mL | > 1000 | >500 | >500 | > 500 | >1,000 μg/mL | >1,000 μg/mL | >1,000 μg/mL | >1,000 μg/mL | – | MIC [2]: > 1250 µg/mL; MIC ([3]; Pseudomonas aeruginosa): > 1000 µg/mL; MIC ([5]; Klebsiella pneumoniae, BARB105): > 1000 µg/mL; MIC ([6]; Escherichia coli, C291B1): > 1000 µg/mL
2 | O=C1OC2(c3cc(I)c(O)c(I)c3Oc3c2cc(I)c(O)c3I)c2c(Cl)c(Cl)c(Cl)c(Cl)c21 [RB, Rose Bengal] | 127.2 µg/mL (≈ 131 µM) | 80.6 µg/mL (≈ 82.8 µM) | – | >1,272 ^* μg/mL | >254 ^* μg/mL | 3.2 µg/mL (≈ 3.29 µM) | 0.4 µg/mL (≈ 0.411 µM) | – | 254 (≈ 261 µM) | 17 (≈ 17.5 µM) | – | >254 ^* μg/mL | 25.4 µg/mL (≈ 26.1 µM) | >254 ^* μg/mL | 3.2 µg/mL (≈ 3.29 µM) | >254 ^* μg/mL | MIC [7]: 4.5 µg/mL (≈ 4.62 µM); MIC ([1]; A. baumanii ATCC9955, Addition None): >1,272 ^* μg/mL; pIC50 [8]: 4.22; pIC50 [9]: < 3.70; MIC ([3]; P. aeruginosa T15464 (MDR), Addition None): >1,272 ^* μg/mL; MIC ([4]; S. typhimurium SL1344, Addition None): >1,272 ^* μg/mL; MIC ([5]; K. pneumoniae BARB 105, Addition None): >1,272 ^* μg/mL; MIC ([10]; E. coli MC4100, Addition None): >1,272 ^* μg/mL; MIC ([10]; E. coli MC4100, NAB7061 4 μg/mL): 2.0 µg/mL (≈ 2.05 µM); MIC ([10]; E. coli MC4100, PMBN 25 μg/mL): 15.9 µg/mL (≈ 16.3 µM); MIC ([11]; Shigella flexneri ATCC12022, NAB7061 4 μg/mL): 1.6 µg/mL (≈ 1.64 µM); MIC ([11]; Shigella flexneri ATCC12022, PMBN 25 μg/mL): 7.5 µg/mL (≈ 7.7 µM); pIC50 [12]: 6.00; MIC ([6]; E. coli C291-b1, Addition None): >1,272 ^* μg/mL
3 | CN[C@H](CC(C)C)C(=O)N[C@H]1C(=O)N[C@@H](CC(N)=O)C(=O)N[C@H]2C(=O)N[C@H]3C(=O)N[C@H](C(=O)N[C@H](C(=O)O)c4cc(O)cc(O)c4-c4cc3ccc4O)[C@H](O)c3ccc(c(Cl)c3)Oc3cc2cc(c3O[C@@H]2O[C@H](CO)[C@@H](O)[C@H](O)[C@H]2O[C@H]2C[C@](C)(N)[C@H](O)[C@H](C)O2)Oc2ccc(cc2Cl)[C@H]1O [Vancomycin] | 250 µg/mL (≈ 173 µM) | 250 µg/mL (≈ 173 µM) | 250 (≈ 173 µM) | 1000 µg/mL (≈ 690 µM) | 250 µg/mL (≈ 173 µM) | – | – | – | >250 | – | > 250 | – | – | – | – | 250 µg/mL (≈ 173 µM) | MIC ([3]; Pseudomonas aeruginosa, P. aeruginosa T15464 (MDR), Addition None): > 1000 µg/mL; MIC ([3]; Pseudomonas aeruginosa, P. aeruginosa T15464 (MDR), NAB7061 4 μg/mL): > 1000 µg/mL; MIC ([3]; Pseudomonas aeruginosa, P. aeruginosa T15464 (MDR), PMBN 3 μg/mL): 31 µg/mL (≈ 21.4 µM); MIC ([3]; Pseudomonas aeruginosa, read-out: MIC100, clinical MDR P. aeruginosa strain T15464): > 1000 µg/mL; MIC ([5]; Klebsiella pneumoniae, BARB105, K. pneumoniae BARB 105, Addition None): > 1000 µg/mL; MIC ([5]; Klebsiella pneumoniae, BARB105, K. pneumoniae BARB 105, NAB7061 4 μg/mL): 1000 µg/mL (≈ 690 µM); MIC ([5]; Klebsiella pneumoniae, BARB105, K. pneumoniae BARB 105, PMBN 25 μg/mL): 500 µg/mL (≈ 345 µM); MIC ([10]; Escherichia coli, MC4100, E. coli MC4100, Addition None): 250 µg/mL (≈ 173 µM); MIC ([10]; Escherichia coli, MC4100, E. coli MC4100, PMBN 25 μg/mL): 31.3 µg/mL (≈ 21.6 µM); MIC ([11]; Shigella flexneri, ATCC12022, Shigella flexneri ATCC12022, Addition None): > 250 µg/mL; MIC ([11]; Shigella flexneri, ATCC12022, Shigella flexneri ATCC12022, NAB7061 4 μg/mL): 250 µg/mL (≈ 173 µM); MIC ([11]; Shigella flexneri, ATCC12022, Shigella flexneri ATCC12022, PMBN 25 μg/mL): 62.5 µg/mL (≈ 43.1 µM); MIC ([6]; Escherichia coli, C291B1, E. coli C291-b1, Addition None): > 250 µg/mL; MIC ([6]; Escherichia coli, C291B1, E. coli C291-b1, NAB7061 4 μg/mL): 125 µg/mL (≈ 86.3 µM); MIC ([6]; Escherichia coli, C291B1, E. coli C291-b1, PMBN 25 μg/mL): 31 µg/mL (≈ 21.4 µM)
4 | CC[C@H]1OC(=O)[C@H](C)[C@@H](O[C@H]2C[C@@](C)(OC)[C@@H](O)[C@H](C)O2)[C@H](C)[C@@H](O[C@@H]2O[C@H](C)C[C@H](N(C)C)[C@H]2O)[C@](C)(O)C[C@@H](C)C(=O)[C@H](C)[C@@H](O)[C@]1(C)O [erythromycin] | – | – | – | – | – | – | – | > 1000 | – | – | – | – | – | – | – | – | –
